# Experiments:
# [1] = system: Asian patients with advanced or metastatic malignancies; test: Adverse events; type: in vivo, human; details: Schedule 1; patients n (%)
# Outline: (§1)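 Test compound given orally by schedule. Schedule 1: Mon/Thu, 28-day cycle. Schedule 2: Mondays weekly, 28-day cycle. Schedule 3: Mon/Wed for 2 of 3 weeks, 21-day cycle. Schedule 4: Mon/Wed/Fri, 28-day cycle. All patients received anorexia/nausea prophylaxis. AEs were recorded up to 30 days after the last dose and graded every 2 weeks for cycles 1–2, then every 4 weeks.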
# [2] = system: Asian patients with advanced or metastatic malignancies; test: Phase 1a 3 + 3 dose escalation: DLT, MTD, RP2D, tolerability, deaths; type: in vivo, human
# Outline: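 Modified 3+3 design: ≥3 patients per cohort, expanded to six after one DLT; DLTs were assessed in cycle 1. DLT was possibly drug-related grade ≥3 nonhaematological toxicity (not reversible asymptomatic electrolyte changes or hair loss). Haematological DLT: grade 4 neutropenia ≥7 days, febrile neutropenia, or grade ≥3 thrombocytopenia with bleeding. 2/6 DLTs set the MTD; RP2D was the next lower level. Deaths were counted within 30 days of last dose.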
# [3] = system: Asian patients with advanced or metastatic malignancies; test: Adverse events; type: in vivo, human; details: Schedule 2; patients n (%)
# Outline: as §1
# [4] = system: relapsed or refractory diffuse large B cell lymphoma; details: relapsed or refractory DLBCL; cited from earlier work
# tumour biopsies = test: Immunohistochemistry of paired pretreatment and ontreatment tumour biopsies; type: in vivo, human
# Outline: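 Paired pretreatment and on-treatment tumour biopsies came from six consenting dose-escalation patients. IHC covered […], Ki67 for proliferation, and ApopTag and cleaved caspase 3 for apoptosis.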
# [5] = system: metastatic castration-resistant prostate cancer; details: eight patients with measurable disease at baseline; cited from earlier work
# colorectal cancer = test: Exploratory PFS subgroup analysis in advanced colorectal cancer patients; type: in vivo, human
# [6] = system: metastatic triple-negative breast cancer; details: 10 heavily pretreated patients; cited from earlier work
# [7] = cited from earlier work
# [8] = Schedule 2, 70 mg/m^2 once a week, six patients
# [9] = Schedule 3, 50 mg/m^2, subsequent four patients
# [10] = after 6 weeks of treatment vs baseline, lymphoma, thymoma, colorectal carcinoma
# [11] = Caucasian patients, 39 mg/m^2, n = 9
smiles,measurement,setting,value
O=C(/C=C\n1cnc(-c2cc(C(F)(F)F)cc(C(F)(F)F)c2)n1)NNc1cnccn1 [selinexor],"Anaemia, Any grade",[1],1 (16.6) %
same,"Anorexia, Any grade",[1],4 (66.6) %
same,"Dehydration, Any grade",[1],1 (16.6) %
same,"Diarrhoea, Any grade",[1],2 (33.3) %
same,"Fatigue, Any grade",[1],6 (100) %
same,"Hypokalaemia, Any grade",[1],2 (33.3) %
same,"Hypomagnesemia, Any grade",[1],1 (16.6) %
same,"Hyponatremia, Any grade",[1],6 (100) %
same,"Nausea, Any grade",[1],1 (16.6) %
same,"Thrombocytopenia, Any grade",[1],2 (33.3) %
same,"Vomiting, Any grade",[1],1 (16.6) %
same,"Weight loss, Any grade",[1],1 (16.6) %
same,tolerability,"[2]; 40 mg/m^2 given 2 out of 3 weeks, Asian patient cohort",most tolerable
same,DLTs,"[2]; Schedule 1, 40 mg/m^2 twice-a-week continuous, six patients",no DLTs were observed
same,patients with DLTs,"[2]; Schedule 2, 50 mg/m^2 once a week, three patients",none of the three patients
same,DLTs,"[2]; Schedule 2, 60 mg/m^2 once a week, three patients",did not show any DLTs
same,patients with grade 3 fatigue that persisted for more than 5 days,"[2]; Schedule 2, 70 mg/m^2 once a week, additional four patients",one patient
same,patients with grade 3 thrombocytopenia,[2]; [8],one patient
same,patients with grade 3 vomiting,[2]; [8],one patient
same,patients developing DLTs,"[2]; Schedule 3, 40 mg/m^2 twice a week 2 out of 3 weeks",0/3
same,patients with G3 fatigue,"[2]; Schedule 3, 50 mg/m^2, first six patients",one out of six patients
same,patients with G3 dehydration from loss of appetite,[2]; [9],One out of the subsequent four patients
same,patients with G3 hyponatremia,[2]; [9],one other patient
same,patients with G3 diarrhoea and G3 syncope,"[2]; Schedule 4, 16 mg/m^2 three times a week continuous",two out of five patients
same,patients developing DLTs (G3 fatigue and G3 septicaemia),"[2]; Schedule 4, 20 mg/m^2 three times a week continuous",two out of six patients
same,tolerability of schedule,"[2]; Schedule 4, three-times-a-week continuous dosing",deemed intolerable
same,deaths within 30 days of the last study drug administration,"[2]; phase 1a cohort, none related to the study drug",eight
same,"RP2D, flat dose",[2]; twice a week with a 1-week drug holiday every 3-week cycle,60 mg
same,"Abdominal discomfort, Any grade",[3],4 (23.52) %
same,"Abdominal discomfort, G1/G2",[3],4 (23.52) %
same,"Anaemia, Any grade",[3],6 (35.29) %
same,"Anorexia, Any grade",[3],10 (58.8) %
same,"Back pain, Any grade",[3],1 (5.88) %
same,"Constipation, Any grade",[3],1 (5.88) %
same,"Diarrhoea, Any grade",[3],3 (17.64) %
same,"Edema, Any grade",[3],1 (5.88) %
same,"Fatigue, Any grade",[3],14 (82.35) %
same,"Hypokalaemia, Any grade",[3],2 (11.76) %
same,"Hypomagnesemia, Any grade",[3],5 (29.41) %
same,"Hyponatremia, Any grade",[3],11 (64.70) %
same,"Hypophosphatemia, Any grade",[3],3 (17.64) %
same,"Hypotension, Any grade",[3],1 (5.88) %
same,"Intention tremor, Any grade",[3],1 (5.88) %
same,"Mucositis, Any grade",[3],1 (5.88) %
same,"Nausea, Any grade",[3],11 (64.70) %
same,"Neutropenia, Any grade",[3],2 (11.76) %
same,"Palpitation, Any grade",[3],1 (5.88) %
same,"Pneumonitis, Any grade",[3],1 (5.88) %
same,"Raised amylase/lipase, Any grade",[3],1 (5.88) %
same,"Raised amylase/lipase, G1/G2",[3],1 (5.88) %
same,"Thrombocytopenia, Any grade",[3],6 (35.29) %
same,"Vomiting, Any grade",[3],7 (41.17) %
same,"Weight loss, Any grade",[3],5 (29.41) %
same,complete response rate,[4],13%
same,apoptosis in tumour samples (IHC),tumour biopsies; [10],increase
same,proliferation in tumour samples (IHC),tumour biopsies; [10],marked decrease
same,XPO1 cargo protein p53 localization in tumour sections,tumour biopsies; patient with NSCLC,nuclear accumulation
same,patients achieving partial response,[5],25%
same,patients achieving stable disease as best radiographic response,[5],50%
same,HR for PFS,"colorectal cancer; RAS/PIK3CA pathway mutation vs wild-type, p = 0.09, log-rank",0.58 (0.25–1.32)
same,median PFS,colorectal cancer; colorectal cancer patients with a RAS/PIK3CA pathway mutation,86 days
same,median PFS,"colorectal cancer; colorectal cancer patients, RAS/PIK3CA wild-type",50 days
same,PFS,colorectal cancer; one heavily pretreated colorectal cancer patient with BRAF V600E somatic mutation,129 days
same,objective responses,[6],did not result in any objective responses
same,AUC0-48,[7]; [11],5829 ± 1587 ng·h/mL
same,Cmax,[7]; [11],553 ± 238 ng/mL
same,Mean half-life,[7]; study KCP-330-002,~ 6 h
